Source: PubChem
Shown are actives, neighbours in structure and some others; about 0.99% of the full set was active somewhere.
FN deposit inh: fibronectin deposition inhibition; inhibition, % at 12.6 µM; hit rate 0.086% among 350,000; AH1F fibroblasts, Alexa488-fibronectin deposition fluorescence, overnight;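 active = mean inhibition across replicates of 30% or more, regardless of how many single replicates reach that level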;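 note: positive control wells lacked labelled fibronectin entirely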
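Material: AH1F fibroblasts assembling fluorescent fibronectin matrix; amount: 10000 AH1F cells/well; medium: DMEM, 2% serum; reagent: Alexa488-fibronectin, 24 nM final in well; dosing: single compound dose, delivered by pin transfer; incubation: 1 h adhesion, overnight exposure; detection: fluorescence after three HBSS washes, excitation 485 nm, emission 525 nm; measure: fibronectin deposition inhibition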
NPR2 activator: GC-B (human) receptor activation. P20594. HEK293-GC-B cells, CNP EC30, cGMP TR-FRET; 0% at EC30 CNP, 100% saturating CNP. activation, % at 10 µM. hit rate 0.11% among 370,000;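 active = activation at 10 µM reaching about 35% in either raw or pattern-adjusted values, limit read from the data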
Target sequence (P20594 whole entry, looked up): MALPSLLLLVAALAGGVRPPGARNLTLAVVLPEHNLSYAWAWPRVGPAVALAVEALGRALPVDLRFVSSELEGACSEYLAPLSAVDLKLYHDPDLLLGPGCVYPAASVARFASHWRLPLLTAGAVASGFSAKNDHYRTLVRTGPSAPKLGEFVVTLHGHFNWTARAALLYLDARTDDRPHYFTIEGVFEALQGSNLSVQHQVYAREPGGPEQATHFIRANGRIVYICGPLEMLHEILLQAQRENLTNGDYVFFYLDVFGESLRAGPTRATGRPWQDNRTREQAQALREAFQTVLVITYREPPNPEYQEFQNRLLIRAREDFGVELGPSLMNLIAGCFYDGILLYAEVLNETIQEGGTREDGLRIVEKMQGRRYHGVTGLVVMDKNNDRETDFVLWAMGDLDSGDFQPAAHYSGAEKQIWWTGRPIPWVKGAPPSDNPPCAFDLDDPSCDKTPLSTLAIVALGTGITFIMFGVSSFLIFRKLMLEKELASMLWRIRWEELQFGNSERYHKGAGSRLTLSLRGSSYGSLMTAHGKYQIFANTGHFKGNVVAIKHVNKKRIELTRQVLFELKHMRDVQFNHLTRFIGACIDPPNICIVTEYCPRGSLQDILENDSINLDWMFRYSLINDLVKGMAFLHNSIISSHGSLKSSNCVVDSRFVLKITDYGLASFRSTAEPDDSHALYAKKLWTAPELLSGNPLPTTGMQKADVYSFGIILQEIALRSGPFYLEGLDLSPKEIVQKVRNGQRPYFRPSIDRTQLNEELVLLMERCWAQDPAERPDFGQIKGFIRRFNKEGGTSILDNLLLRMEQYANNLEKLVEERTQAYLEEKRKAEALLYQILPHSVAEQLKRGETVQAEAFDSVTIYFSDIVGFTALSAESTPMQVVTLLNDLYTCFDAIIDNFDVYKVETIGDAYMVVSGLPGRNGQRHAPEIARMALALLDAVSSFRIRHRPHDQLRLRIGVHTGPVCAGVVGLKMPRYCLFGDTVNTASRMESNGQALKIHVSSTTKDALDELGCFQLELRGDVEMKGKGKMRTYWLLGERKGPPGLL
NSD2 HMT inh: NSD2 (human) methyltransferase inhibition | O96028 | NSD2 peptide methylation, AlphaScreen, 120 min | inhibition, % at 12.5 µM | hit rate 0.54% among 310,000 | AID 743445; in the data active = inhibition above about 50%
CaV13 ICDI inh: Primary screen for inhibitors of IQ motif and Ca2+-dependent inactivation inhibitor domain binding in CACNA1D, Förster resonance energy transfer in living cells, …; HEK cells, CFP/YFP FRET ICDI-IQ, plate reader, 10 min; percent FRET-ratio fall versus neutral wells; inhibition, % at 12.3 µM; hit rate 0.098% among 340,000;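 active = mean replicate inhibition of at least 30% and at least 1% of replicates passing that level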;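 note: 0% = median of the neutral control wells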
GC-A act: GC-A (human) enzyme activation | P16066 | HEK293 GC-A cells, cGMP TR-FRET, EC30 ANP; 0% at EC30 ANP, 100% saturating ANP | activation, % at 10 µM | hit rate 0.14% among 370,000 | AID 1671463; in the data active = activation above about 40%
Casp6 inh: inhibitors of human caspase-6; P55212; purified caspase-6, Z-VEID-R110 cleavage fluorescence; inhibition, % at 12.5 µM; hit rate 0.53% among 350,000;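 active = mean inhibition across replicates at least about 35%, with every replicate also reaching that limit, limit read from the data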;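 note: 0% = median of neutral control wells and 100% = no fluorescence left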
Active calls of the source: *.

Results for Cc1[nH][nH]c(=O)c1C(c1c(C)[nH][nH]c1=O)c1cn(Cc2ccc(Cl)c(Cl)c2)c2ccccc12 ?
FN deposit inh: 23; NPR2 activator: -9; NSD2 HMT inh: 98*; CaV13 ICDI inh: -5; GC-A act: -17; Casp6 inh: 22

What do the screens show for `COc1ccc(CCN=C(N)NS(=O)(=O)c2ccc(F)cc2)cc1`?
FN deposit inh: 0; NPR2 activator: -1; CaV13 ICDI inh: 73*; GC-A act: 0; Casp6 inh: -1

How did Clc1ccc(-c2nc(-c3ccncc3)no2)c(Cl)c1 do in these assays?
FN deposit inh: -15; NPR2 activator: -9; NSD2 HMT inh: -4; CaV13 ICDI inh: -5; GC-A act: 46*; Casp6 inh: 2

How did COc1ccc(/C=N/NC(=S)NCCc2ccccc2)cc1 do in these assays?
FN deposit inh: 19; NPR2 activator: 6; NSD2 HMT inh: -2; CaV13 ICDI inh: -21; GC-A act: 11; Casp6 inh: -2

What do the screens show for `COc1cccc(CNC(=O)C[C@@H]2C=C[C@@H](NS(=O)(=O)c3ccccc3OC)[C@H](CO)O2)c1`?
Casp6 inh: 0

How did C[C@@H]1CCCCO[C@H](CN(C)C(=O)Nc2ccc(F)cc2)[C@@H](C)CN([C@@H](C)CO)C(=O)c2cc(NC(=O)CCCN(C)C)ccc2O1 do in these assays?
Casp6 inh: 0

How did CO[C@@H]1CN(C)C(=O)c2cc(NC(=O)Nc3cc(Cl)cc(Cl)c3)ccc2OC[C@H](C)NC[C@@H]1C do in these assays?
FN deposit inh: 15

What do the screens show for `CCOC(=O)N1CCN(CCC(=O)c2ccc(Br)cc2)CC1`?
FN deposit inh: 8; NPR2 activator: -11; NSD2 HMT inh: -3; CaV13 ICDI inh: -21; GC-A act: 53*; Casp6 inh: 5

What do the screens show for `C[C@H](CO)N1C[C@H](C)[C@@H](CN(C)C(=O)NC2CCCCC2)Oc2ccc(NS(=O)(=O)c3cn(C)cn3)cc2CC1=O`?
FN deposit inh: -2

How did CC(C)[C@H]1C(=O)N[C@@H](c2ccccc2)CC=CC[C@H](C)Oc2ccccc2C(=O)N1C (mixture of isomers) do in these assays?
FN deposit inh: -10

Results for CCN(C(=O)COC(=O)/C=C/c1ccco1)C1CCCCC1 ?
FN deposit inh: 7; NPR2 activator: -2; NSD2 HMT inh: 10; CaV13 ICDI inh: -15; GC-A act: 1; Casp6 inh: 57*

How did O=C1NC(Cc2ccc(O)cc2)c2nc3ccc(Br)cc3c(=O)n2-c2ncccc21 (stereo unspecified) do in these assays?
FN deposit inh: -8; NPR2 activator: 0; CaV13 ICDI inh: -8; GC-A act: -8; Casp6 inh: 40*

How did COc1ccc(N(CC(=O)Nc2cccc(N(C)S(C)(=O)=O)c2)S(C)(=O)=O)cc1OC do in these assays?
NPR2 activator: 2; NSD2 HMT inh: 0; CaV13 ICDI inh: -10; GC-A act: 2; Casp6 inh: 1

Results for Cc1ccccc1N1CC(C(=O)Nc2ccc(S(=O)(=O)N3CCCCC3)cc2)CC1=O (stereo unspecified) ?
FN deposit inh: -2; NPR2 activator: 2; NSD2 HMT inh: 2; CaV13 ICDI inh: -3; GC-A act: -3; Casp6 inh: -2

What do the screens show for `CCOC(=O)c1c(C)n(CCNC(C)=O)c2ccc(O)cc12`?
FN deposit inh: 13; NPR2 activator: 4; NSD2 HMT inh: -2; CaV13 ICDI inh: -11; GC-A act: -1

How did O=C(C[C@H]1C=C[C@@H](NC(=O)c2ccc(F)cc2)[C@@H](CO)O1)NCc1ccncn1 do in these assays?
FN deposit inh: -2; Casp6 inh: -1

How did C[C@H](CO)N1C[C@H](C)[C@H](CN(C)Cc2ccc(C(F)(F)F)cc2)Oc2ccc(NS(=O)(=O)c3cn(C)cn3)cc2CC1=O do in these assays?
Casp6 inh: 0

How did CN(C(=O)c1ccc(Cl)cc1)c1ccc(OCC(=O)Nc2cc(C(=O)O)ccc2Cl)cc1 do in these assays?
FN deposit inh: -4; NPR2 activator: -2; NSD2 HMT inh: 7; CaV13 ICDI inh: -2; GC-A act: -2; Casp6 inh: 36*

How did Oc1ccc(/C=N/NC(=S)Nc2cccnc2)cc1O do in these assays?
FN deposit inh: -1; NPR2 activator: -4; NSD2 HMT inh: 75*; CaV13 ICDI inh: -5; GC-A act: -5; Casp6 inh: 13

How did COCCn1c(SCC(=O)Nc2ccccc2F)nc2c([nH]c3ccccc32)c1=O do in these assays?
FN deposit inh: 1; NPR2 activator: 2; NSD2 HMT inh: 1; CaV13 ICDI inh: -6; GC-A act: 55*; Casp6 inh: -3

Results for Cc1[nH]nc(-c2ccc(O)cc2O)c1-c1ccc(Cl)cc1 ?
FN deposit inh: 2; NPR2 activator: -8; NSD2 HMT inh: 2; CaV13 ICDI inh: -5; GC-A act: 70*

What do the screens show for `COc1ccccc1CN(C)C(=O)CN1CCN(CC(=O)Nc2ccccc2Cl)CC1`?
FN deposit inh: 6; NPR2 activator: 6; NSD2 HMT inh: 1; CaV13 ICDI inh: -2; GC-A act: 1; Casp6 inh: 36*

How did Cc1ccc(/C=C2\C(=N)N3N=C(CC(=O)N4CCOCC4)SC3=NC2=O)o1 do in these assays?
FN deposit inh: -13; NPR2 activator: 1; NSD2 HMT inh: 4; CaV13 ICDI inh: -7; GC-A act: -1; Casp6 inh: 38*

Results for Cc1cccc(NC(=S)N(CCN2CCOCC2)Cc2cc3cc4c(cc3[nH]c2=O)OCO4)c1 ?
FN deposit inh: 7; NPR2 activator: -6; NSD2 HMT inh: 1; CaV13 ICDI inh: -5; GC-A act: -3; Casp6 inh: 2

Results for COc1cc(-c2nc3cnccn3c2Nc2ccc3c(c2)OCCO3)ccc1O ?
FN deposit inh: -4; NPR2 activator: 17; NSD2 HMT inh: 1; CaV13 ICDI inh: -5; GC-A act: 22

What do the screens show for `CC1CCN(C(=O)COc2cccc3c2CCN(Cc2ccccc2)C3=O)CC1`?
NPR2 activator: -1; NSD2 HMT inh: 26; CaV13 ICDI inh: 91*; GC-A act: 6; Casp6 inh: 4

How did CSc1nnc(-c2ccc(S(=O)(=O)N3CCCCC3)cc2)o1 do in these assays?
FN deposit inh: 2; NPR2 activator: 0; NSD2 HMT inh: 0; CaV13 ICDI inh: -3; GC-A act: 0; Casp6 inh: -1

How did O=C(C1=NN(c2ccccc2)C2C(=O)N(c3ccccc3)C(=O)C12)c1ccccc1 (stereo unspecified) do in these assays?
FN deposit inh: -1; NPR2 activator: 2; NSD2 HMT inh: -2; CaV13 ICDI inh: active; GC-A act: 13; Casp6 inh: 2

What do the screens show for `NC(=O)Cn1cc(C(=O)C(=O)N2CCOCC2)c2ccccc21`?
FN deposit inh: 0; NPR2 activator: -1; NSD2 HMT inh: -1; CaV13 ICDI inh: -3; GC-A act: 5; Casp6 inh: 45*

Results for CCS(=O)(=O)N[C@@H]1CC[C@@H](CC(=O)Nc2ccc(-c3ccccc3)cc2)O[C@@H]1CO ?
FN deposit inh: 1; Casp6 inh: 0
